Calls of active or inactive are those of the source.
Assays:
Type in all cases: functional, cell-based
[1] = test system: LNCaP; assay: Induction of apoptosis in human LNCAP cells assessed as inhibition of AR mRNA transcription at 30 uM after 24 hrs by RT-PCR in presence of DHT
Outline: (§1)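 Cells were treated as for the blots (24 h compound, then DHT 1.0 nM or none). Total RNA (2 µg) was reverse-transcribed and AR and PSA were quantified by real-time PCR. Relative levels were calculated by the comparative threshold cycle method, with GAPDH as housekeeping gene.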

[2] = test system: LNCaP; assay: Induction of apoptosis in human LNCAP cells assessed as decrease in Bcl2 levels at 30 uM after 48 hrs by Western blot
Outline: (§2)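 Cells were treated for various times and total cell lysates prepared. Lysates were resolved on 8–14% polyacrylamide gels and immunoblotted with an antibody to each protein, with b-actin as internal control.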

[3] = test system: LNCaP; assay: Induction of apoptosis in human LNCAP cells assessed as decrease in procaspase-9 expression at 30 uM after 24 hrs by Western blot; outline: as §2
[4] = test system: LNCaP; assay: Induction of apoptosis in human LNCAP cells assessed as inhibition of PSA protein expression at 30 uM by Western blot; settings: TDE = time-dependent effect
[5] = test system: LNCaP; assay: Cell cycle arrest in human LNCAP cells assessed as accumulation at subG1 phase at 30 uM by flow cytometry; settings: TDE = time-dependent effect
Outline: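 LNCaP cells exposed for various times, then fixed nuclei stained with propidium iodide. DNA content read by flow cytometry, 10,000 nuclei per sample. Sub-G1 fraction reported as means ± SD of three separate experiments.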

[6] = test system: LNCaP; assay: Induction of apoptosis in human LNCAP cells assessed as procaspase-3 cleavage at 30 uM after 24 hrs by Western blot; outline: as §2
[7] = test system: LNCaP; assay: Induction of apoptosis in human LNCAP cells assessed as inhibition of DHT-induced AR protein expression at 30 uM after 24 hrs by Western blot
Outline: (§3)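 LNCaP cells were grown 48 h in RPMI 1640 with 10% FBS, then exposed 24 h to compound given in ethanol. This was followed by 2 h with or without DHT (0.1 and 1 nM). Lysate protein was measured by BCA, run on SDS–PAGE and blotted to nitrocellulose. Blots were probed with primary and peroxidase-conjugated secondary antibodies, with chemiluminescent detection.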

[8] = test system: LNCaP; assay: Induction of apoptosis in human LNCAP cells assessed as decrease in procaspase-8 expression at 30 uM after 24 hrs by Western blot; outline: as §2
[9] = test system: LNCaP; assay: Induction of apoptosis in human LNCAP cells assessed as inhibition of PSA mRNA transcription at 30 uM after 24 hrs by RT-PCR; outline: as §1
[10] = test system: LNCaP; assay: Induction of apoptosis in human LNCAP cells assessed as procaspase-8 cleavage at 30 uM by Western blot; settings: TDE = time-dependent effect; outline: as §2
[11] = test system: LNCaP; assay: Induction of apoptosis in human LNCAP cells assessed as inhibition of AR protein expression at 30 uM by Western blot; settings: TDE = time-dependent effect
[12] = test system: LNCaP; assay: Induction of apoptosis in human LNCAP cells assessed as DNA fragmentation at 30 uM by TUNEL assay
Outline: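 Cells were treated for the indicated times, then fixed and permeabilized. They were stained with fluorescent TUNEL reagent and analysed by flow cytometry for DNA fragmentation.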

[13] = test system: LNCaP; assay: Induction of apoptosis in human LNCAP cells assessed as increase in mitochondrial cytochrome C release at 30 uM after 24 hrs by Western blot; outline: as §2
[14] = test system: LNCaP; assay: Induction of apoptosis in human LNCAP cells assessed as inhibition of PSA mRNA transcription at 30 uM after 24 hrs by RT-PCR in presence of DHT; outline: as §1
[15] = test system: LNCaP; assay: Induction of apoptosis in human LNCAP cells assessed as inhibition of DHT-induced PSA protein expression at 30 uM after 24 hrs by Western blot; outline: as §3
[16] = test system: LNCaP; assay: Induction of apoptosis in human LNCAP cells assessed as inhibition of AR mRNA transcription at 30 uM after 24 hrs by RT-PCR; outline: as §1
[17] = test system: LNCaP; assay: Induction of apoptosis in human LNCAP cells assessed as PARP cleavage at 30 uM after 24 hrs by Western blot; outline: as §2
[18] = test system: LNCaP; assay: Induction of apoptosis in human LNCAP cells assessed as decrease in Bcl-XL levels at 30 uM after 24 hrs by Western blot; outline: as §2

Measured: Activity

C/C=C(\Cc1ccccc1)C(=O)CC(O)CCO (stereo not drawn)
active: [1] | [2] | [3] | [4] tde | [5] tde | [6] | [7] | [8] | [9] | [10] tde | [11] tde | [12] | [13] | [14] | [15] | [16] | [17] | [18]
